In article PMC6555264 (Infection and Drug Resistance, 2019):
Several values for one entry are separate records, joined by “and”; a condition that tells them apart may be missing. Equal values may be shown once.

Key:
B. pseudomallei = type: cell-based, Burkholderia pseudomallei
[1] = test system: A. baumannii strains and K. pneumoniae strains; assay: Dansyl polymyxin permeability assay; type: cell-based; conditions: increasing concentrations of AR-12; depending on the strain; DP 0.6 μM
How it was run: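 Log-phase cells (overnight culture subcultured 1:100 for 2–3 h) were pelleted at 0.5 OD-equivalent and resuspended in 1 ml of 5 mM HEPES at room temperature. Fluorescence was read at room temperature (ex 320, em 500 nm), with cell-free wells subtracted. Two or more repeats.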

Francisella strains = conditions: cited from earlier work
Protein binding in mice = type: in vitro ADME
cyclooxygenase 2 (COX-2) = conditions: eukaryotic host; cited from earlier work
[2] = test system: A. baumannii and K. pneumoniae strains; assay: N-phenyl-1-naphthylamine; type: cell-based; conditions: AR-12 4 μg/ml and 8 μg/ml
How it was run: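 Cell suspensions were prepared as for the dansyl polymyxin assay (log phase, in 5 mM HEPES). Cells were added at 1:4 to a HEPES/NPN/test compound mix, in triplicate. Fluorescence was read at room temperature (ex 355, em 405 nm), with cell-free wells subtracted. Two or more independent repeats.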

[3] = test system: panel of MDR Gram-negative pathogenic bacterial strains; assay: Broth dilution MIC, whole panel; type: cell-based; conditions: for fold reduction of MIC in the presence of AR-12: certain polymyxin-resistant Gram-negative bacterial strains
How it was run: (§1)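 Colonies from Mueller-Hinton II agar (37°C, overnight) were suspended in PBS, sized by OD600 and diluted in CAMHB, giving a final inoculum of 5×10^5 CFU/ml. Single-drug MICs: 96-well round-bottom plates, static 37°C for 18–24 h, growth scored visually. Checkerboard: twofold polymyxin B or colistin (0.13–64 or 128 μg/ml) against twofold test compound (1–64 or 128 μg/ml; DMSO stock), incubated 16–20 h.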

B. mallei = type: cell-based, Burkholderia mallei
Enterobacter cloacae = type: cell-based
[4] = Maximum tolerated dose in mice; type: in vivo; conditions: p.o.
[5] = test system: Francisella tularensis and F. novicida in THP-1 macrophages; conditions: cited from earlier work
Serratia marcescens = type: cell-based
K. pneumoniae [6] = assay: Broth microdilution MIC, alone and with AR-12; type: cell-based, Klebsiella pneumoniae; conditions: for MIC: drug alone; for MIC (4 µg/ml AR-12): with 4 µg/ml AR-12
How it was run: as §1

A. baumannii [7] = assay: Broth microdilution MIC, alone and with AR-12; type: cell-based, Acinetobacter baumannii; conditions: for MIC: strain 34299 (JMI Laboratories), drug alone; for fold reduction of MIC in the presence of 4 μg/ml of AR-12: MDR A. baumannii (2 out of 4 strains tested); for MIC (4 µg/ml AR-12): strain 34299, with 4 µg/ml AR-12
How it was run: as §1

[8] = test system: MDR clinical isolate of N. gonorrhoeae; conditions: cited from earlier work
[9] = test system: ampicillin and kanamycin-resistant E. coli strain; conditions: laboratory-generated ampicillin and kanamycin-resistant E. coli; cited from earlier work
Providencia stuartii = type: cell-based
Proteus mirabilis = type: cell-based
[10] = Pharmacokinetic study in mice, oral; type: in vivo, Balb/c mice
How it was run: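 Female Balb/c mice received a single oral dose of test compound at 80 mg/kg, formulated at 8 mg/mL in 10% Solutol HS 15. Plasma was sampled at 0, 0.5, 1, 2, 4, 8, 10 and 24 h, with 3 mice per time point. Drug levels were quantified by HPLC.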

K. pneumoniae [11] = assay: Bacterial growth assay; type: cell-based, Klebsiella pneumoniae
How it was run: (§2)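 Cultures were grown overnight (~16 h) in CAMHB at 37°C with shaking, then subcultured 1:100 for 2–3 h to log phase. 5×10^5 CFU/ml were dispensed into CAMHB wells holding preset drug concentrations, in triplicate. Plates were shaken at 37°C, with OD600 read automatically every 15 min for 24 h. Two or more independent repeats.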

A. baumannii [12] = assay: Bacterial growth assay; type: cell-based, Acinetobacter baumannii
How it was run: as §2

[13] = strain 30835 (JMI Laboratories)

Molecule: NCC(=O)Nc1ccc(-n2nc(C(F)(F)F)cc2-c2ccc3c(ccc4ccccc43)c2)cc1 [AR-12]
- MIC (B. pseudomallei): >128 µg/mL
- enhancement of dansyl polymyxin B (DP) fluorescence [1]: 25–50 fold
- direct antibacterial activity (Francisella strains): did not have any direct antibacterial activity
- protein bound (Protein binding in mice): 99%
- COX-2 inhibitory activities (cyclooxygenase 2 (COX-2)): devoid of cyclooxygenase 2 (COX-2) inhibitory activities
- effect on NPN fluorescence (outer membrane permeability) [2]: increased the fluorescence of NPN
- lowest AR-12 concentration at which the potentiating activity was observed for majority of the MDR strains ([3]; combination with polymyxin B or colistin): 4 µg/mL
- MIC of AR-12 alone ([3]; panel of MDR pathogens, tested upto 64 µg/ml): > 64 µg/mL
- MIC (B. mallei): >128 µg/mL
- MIC (Enterobacter cloacae): >64 µg/mL
- maximum tolerated dose [4]: 100 mg/kg
- intracellular survival of bacteria in macrophages [5]: inhibit the intracellular survival
- MIC (Serratia marcescens): >64 µg/mL
- MIC (K. pneumoniae [6]; strain 0010 (CDC)): >64 µg/mL
- MIC (K. pneumoniae [6]; strain 101434 (USAMRIID)): >64 µg/mL
- MIC (K. pneumoniae [6]; strain 101522 (USAMRIID)): >64 µg/mL
- MIC (K. pneumoniae [6]; strain 101783 (USAMRIID)): >64 µg/mL
- MIC (A. baumannii [7]): >128 µg/mL
- bacterial proliferation [8]: reduced the proliferation
- bacterial growth [9]: significantly inhibited the growth
- MIC (Providencia stuartii): >64 µg/mL
- MIC (Proteus mirabilis): >64 µg/mL
- bioavailability [10]: poor
- AUC (0–24 hrs) ([10]; 80 mg/kg, p.o., q.d.): 41.4 µg·h/mL
- Cmax ([10]; 80 mg/kg, p.o., q.d.): 2.1 µg/mL
- Tmax ([10]; 80 mg/kg, p.o., q.d.): 10 h
- plasma levels sustained over a 24 hrs period ([10]; 80 mg/kg, p.o., q.d.): 1.5–2.1 μg/mL and ~ 2 μg/mL

Molecule: colistin
- colistin concentration giving growth inhibition (K. pneumoniae [11]; MDR K. pneumoniae 30835, colistin alone): 8 µg/mL
- colistin concentration giving growth inhibition (K. pneumoniae [11]; MDR K. pneumoniae 30835, in the presence of 4 μg/ml AR-12): 1 µg/mL
- colistin concentration giving growth inhibition (K. pneumoniae [11]; polymyxin sensitive ATCC K. pneumoniae 13833, colistin alone): 2 µg/mL
- colistin concentration giving growth inhibition (K. pneumoniae [11]; polymyxin sensitive ATCC K. pneumoniae 13833, in the presence of 4 μg/ml AR-12): 0.125 µg/mL
- fold reduction of MIC in the presence of AR-12 [3]: 4–60 fold
- colistin concentration giving growth inhibition (A. baumannii [12]; MDR A. baumannii 34299, colistin alone): > 32 µg/mL
- colistin concentration giving growth inhibition (A. baumannii [12]; MDR A. baumannii 34299, in the presence of 4 μg/ml AR-12): 1 µg/mL
- colistin concentration giving growth inhibition (A. baumannii [12]; polymyxin sensitive ATCC A. baumannii 19606, colistin alone): 0.5 µg/mL
- colistin concentration giving growth inhibition (A. baumannii [12]; polymyxin sensitive ATCC A. baumannii 19606, in the presence of 4 μg/ml AR-12): 0.015 µg/mL
- MIC (4 µg/ml AR-12) (Enterobacter cloacae): 16 µg/mL
- MIC (Serratia marcescens): >64 µg/mL
- MIC (4 µg/ml AR-12) (Serratia marcescens): >64 µg/mL
- fold reduction of MIC in the presence of 4 μg/ml of AR-12 (K. pneumoniae [6]; MDR K. pneumoniae (polymyxin B 7 out of 7, colistin 5 out of 7 strains tested)): 4–60 fold
- MIC (K. pneumoniae [6]; strain 0010 (CDC)): 8 µg/mL
- MIC (4 µg/ml AR-12) (K. pneumoniae [6]; strain 0010): 8 µg/mL
- MIC (K. pneumoniae [6]; [13]): >64 µg/mL
- MIC (4 µg/ml AR-12) (K. pneumoniae [6]; strain 30835): 16 µg/mL
- MIC (K. pneumoniae [6]; strain 101434 (USAMRIID)): >64 µg/mL
- MIC (4 µg/ml AR-12) (K. pneumoniae [6]; strain 101434): 16 µg/mL
- MIC (K. pneumoniae [6]; strain 101522 (USAMRIID)): >64 µg/mL
- MIC (4 µg/ml AR-12) (K. pneumoniae [6]; strain 101522): 8 µg/mL
- MIC (K. pneumoniae [6]; strain 101783 (USAMRIID)): >64 µg/mL
- MIC (4 µg/ml AR-12) (K. pneumoniae [6]; strain 101783): 1 µg/mL
- fold reduction of MIC in the presence of 4 μg/ml of AR-12 (A. baumannii [7]): 4–16 fold
- MIC (A. baumannii [7]): >64 µg/mL
- MIC (4 µg/ml AR-12) (A. baumannii [7]): 4 µg/mL
- MIC (Providencia stuartii): >64 µg/mL
- MIC (4 µg/ml AR-12) (Providencia stuartii): >64 µg/mL
- MIC (Proteus mirabilis): >64 µg/mL
- MIC (4 µg/ml AR-12) (Proteus mirabilis): >64 µg/mL

Molecule: polymyxin B
- MIC (B. pseudomallei): >128 µg/mL
- MIC (4 µg/ml AR-12) (B. pseudomallei): >128 µg/mL
- fold reduction of MIC in the presence of AR-12 [3]: 4–60 fold
- MIC (B. mallei): 128 µg/mL
- MIC (4 µg/ml AR-12) (B. mallei): 128 µg/mL
- MIC (Serratia marcescens): >64 µg/mL
- MIC (4 µg/ml AR-12) (Serratia marcescens): >64 µg/mL and 64 µg/mL
- MIC (K. pneumoniae [6]; strain 0010 (CDC)): 2 µg/mL
- MIC (4 µg/ml AR-12) (K. pneumoniae [6]; strain 0010): 2 µg/mL
- MIC (K. pneumoniae [6]; [13]): 128 µg/mL
- MIC (4 µg/ml AR-12) (K. pneumoniae [6]; strain 30835): ≤2 µg/mL
- MIC (K. pneumoniae [6]; strain 101434 (USAMRIID)): 64 µg/mL
- MIC (4 µg/ml AR-12) (K. pneumoniae [6]; strain 101434): 16 µg/mL
- MIC (K. pneumoniae [6]; strain 101522 (USAMRIID)): 64 µg/mL
- MIC (K. pneumoniae [6]; strain 101783 (USAMRIID)): >64 µg/mL
- MIC (4 µg/ml AR-12) (K. pneumoniae [6]; strain 101783): 2 µg/mL
- fold reduction of MIC in the presence of 4 μg/ml of AR-12 (A. baumannii [7]): 4–16 fold
- MIC (A. baumannii [7]): 16 µg/mL
- MIC (4 µg/ml AR-12) (A. baumannii [7]): ≤2 µg/mL
- MIC (Providencia stuartii): >64 µg/mL
- MIC (4 µg/ml AR-12) (Providencia stuartii): >64 µg/mL
- MIC (Proteus mirabilis): >64 µg/mL
- MIC (4 µg/ml AR-12) (Proteus mirabilis): 64 µg/mL and >64 µg/mL
